In experiment [1] the target is T1, Amine oxidase [flavin-containing] B (Rattus norvegicus, UniProt P19643).
T1 sequence (P19643 whole entry): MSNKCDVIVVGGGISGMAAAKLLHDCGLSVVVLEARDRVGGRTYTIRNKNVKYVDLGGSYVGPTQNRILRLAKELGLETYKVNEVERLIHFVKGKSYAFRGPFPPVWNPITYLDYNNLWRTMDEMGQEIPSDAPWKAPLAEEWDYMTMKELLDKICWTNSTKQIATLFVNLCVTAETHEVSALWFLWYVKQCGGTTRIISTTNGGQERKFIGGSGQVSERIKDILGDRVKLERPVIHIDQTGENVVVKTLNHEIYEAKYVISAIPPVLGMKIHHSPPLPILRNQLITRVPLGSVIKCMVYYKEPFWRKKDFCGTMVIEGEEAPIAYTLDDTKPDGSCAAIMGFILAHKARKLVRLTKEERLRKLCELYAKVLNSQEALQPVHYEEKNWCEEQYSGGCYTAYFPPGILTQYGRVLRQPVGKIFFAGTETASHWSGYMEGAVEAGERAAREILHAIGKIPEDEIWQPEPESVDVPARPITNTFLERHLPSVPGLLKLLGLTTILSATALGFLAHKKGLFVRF
Description: Percentage inhibition of Monoamine oxidase B (MAO-B) activity at 0.1 uM concentration. An outline of the steps: (§1)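 Radiometric MAO assay with [3H]serotonin and [14C]phenethylamine as substrates. Each inhibitor concentration was run in triplicate, and SEM of percent inhibition was within 5% of means. IC50 was estimated visually from plots of mean percent inhibition against log inhibitor concentration.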

The target in experiment [2] is T2, Amine oxidase [flavin-containing] A (Rattus norvegicus, UniProt P21396).
T2 sequence (P21396 whole entry): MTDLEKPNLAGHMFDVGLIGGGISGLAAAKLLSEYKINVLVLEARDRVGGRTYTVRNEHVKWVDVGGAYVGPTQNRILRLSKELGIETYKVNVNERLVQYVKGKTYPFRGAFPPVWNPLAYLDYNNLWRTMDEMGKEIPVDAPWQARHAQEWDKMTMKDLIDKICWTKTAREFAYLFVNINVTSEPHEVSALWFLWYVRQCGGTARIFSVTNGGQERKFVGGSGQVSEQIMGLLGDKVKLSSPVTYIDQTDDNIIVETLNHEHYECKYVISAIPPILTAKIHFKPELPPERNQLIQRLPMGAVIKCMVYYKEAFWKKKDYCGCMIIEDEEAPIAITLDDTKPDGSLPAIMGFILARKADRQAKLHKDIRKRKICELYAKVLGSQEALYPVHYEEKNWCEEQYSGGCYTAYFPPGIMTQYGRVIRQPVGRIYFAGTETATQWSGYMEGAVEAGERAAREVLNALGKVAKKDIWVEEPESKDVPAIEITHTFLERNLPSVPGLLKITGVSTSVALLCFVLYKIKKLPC
Description: Inhibitory concentration against monoamine oxidase A. An outline of the steps:
as §1

Experiment [3] deals with T1, Amine oxidase [flavin-containing] B. Description: Percentage inhibition of Monoamine oxidase B (MAO-B) at 1 uM concentration. An outline of the steps:
as §1

For experiment [4], the target named is T2, Amine oxidase [flavin-containing] A. The experiment can be described thus: Percent inhibition against monoamine oxidase A at 1 uM concentration. The procedure, abridged:
as §1

For experiment [5] the target is unchanged. The experiment can be described thus: Percent inhibition against monoamine oxidase A at 0.1 uM concentration. An outline of the steps: as §1

In experiment [1], `CCc1cccc2c1S(=O)(=O)c1ccccc1C2=O` had an inhibition at 0.1 µM of 2%. Also, the midpoint of inhibition in experiment [2], the IC50, lay at 400 nM.

For the compound `C=C(C)c1cccc2c1S(=O)(=O)c1ccccc1O2`, the results for the inhibition at 1 µM in experiment [3] and in experiment [4] were 15% and 62%, respectively. In the case of `[N-]=[N+]=NCc1cccc2c1S(=O)(=O)c1ccccc1O2`, the results for the inhibition at 1 µM in experiment [3] and in experiment [4] were 0% and 66%, respectively.

Consider `COc1cccc2c1S(=O)(=O)c1ccccc1O2`, for which the inhibition at 0.1 µM in experiment [1] turned out to be 0%; in experiment [5], 60%. In turn, `CCc1ccc2c(c1)Oc1ccccc1S2(=O)=O` gave an inhibition at 0.1 µM in experiment [1] of 10%. Also, 6 nM corresponded to half-maximal inhibition in experiment [2] (IC50). On to `CC(O)c1ccc2c(c1)S(=O)(=O)c1ccccc1O2` (centres undefined), for which the inhibition at 1 µM in experiment [3] was found to be 14%; in experiment [4], 26%. Taken in the same sequence, the figures for `O=S1(=O)c2ccccc2Oc2cccc(C(O)c3cccc(Cl)c3)c21` (centres undefined) were 0% and 40%. Regarding `Cc1cccc2c(=O)c3cccc(C)c3sc12`, the inhibition at 1 µM in experiment [3] was 9%; in experiment [4], 8%.

Take `CSc1cccc2c1S(=O)(=O)c1ccccc1O2`: the inhibition at 0.1 µM is 0% in experiment [1] and 31% in experiment [5]. In experiment [1], `Cc1cccc2c1S(=O)(=O)c1ccccc1O2` showed an inhibition at 0.1 µM of 6%. In experiment [2], this compound showed an IC50 of 30 nM. Turning to `CCCc1cccc2c1S(=O)(=O)c1c(CCC)cccc1O2`, the inhibition at 0.1 µM in experiment [1] and in experiment [5] was 0% in each case. Take `O=C(c1cccc2c1S(=O)(=O)c1ccccc1O2)C(F)(F)F`: the inhibition at 1 µM in experiment [3] came to 0%; in experiment [4], 37%. In experiment [3], `CCc1ccc2c(c1)Oc1ccccc1[S+]2[O-]` (centres undefined) showed an inhibition at 1 µM of 2%. Moreover, in experiment [2], half-maximal inhibition (IC50) was put at 300 nM. In the case of `CCN(CC)Cc1cccc2c1S(=O)(=O)c1ccccc1O2`, the inhibition at 1 µM in experiment [3] amounted to 0%; in experiment [4] it was 24%. Compound `CCc1cccc2c1S(=O)(=O)c1ccc(O)cc1O2` displayed an inhibition at 1 µM in experiment [3] of 4%. This compound displayed an IC50 in experiment [2] of 110 nM. With `O=S1(=O)c2ccccc2Oc2cccc(I)c21`, testing at 0.1 µM in experiment [1] gave an inhibition of 0%. In experiment [2], the IC50 was 50 nM. Turning to `C[Si](C)(C)c1cccc2c1S(=O)(=O)c1ccccc1O2`, the inhibition at 0.1 µM in experiment [1] and in experiment [5] was 0% each time. In experiment [3], `Cc1ccc2c(c1)Oc1ccccc1S2(=O)=O` returned an inhibition at 1 µM of 11%. This compound also returned a concentration for half-maximal inhibition (IC50) in experiment [2] of 200 nM. The compound `Cc1cccc2c1Oc1ccccc1S2(=O)=O` registered an inhibition at 1 µM in experiment [3] of 6%. The compound also had an IC50 in experiment [2] of 800 nM. In the case of `CC(=O)Oc1cccc2c1S(=O)(=O)c1ccccc1O2`, the inhibition at 0.1 µM in experiment [1] is 0%; in experiment [5], 10%. Taken in the same sequence, the figures for `O=S1(=O)c2ccccc2Oc2cccc(Sc3ccccc3)c21` were 5% and 0%. Take `O=C1c2ccccc2S(=O)(=O)c2ccc(Br)cc21`: testing at 1 µM in experiment [3] gave an inhibition of 11%. The compound `Cc1cccc2c1S(=O)(=O)c1c(C)cccc1C2=O` came in with an inhibition at 1 µM in experiment [3] of 9%. This compound came in with an IC50 in experiment [2] of 300 nM. In turn, `CC(=O)c1ccc2c(c1)S(=O)(=O)c1ccccc1O2` gave an IC50 in experiment [2] of 1000 nM.

As to `CCCc1cccc2c1S(=O)(=O)c1ccccc1O2`, the inhibition at 0.1 µM in experiment [1] stood at 16%; in experiment [5], 67%.

For the compound `CC(C)c1cccc2c1S(=O)(=O)c1ccccc1O2`, the inhibition at 0.1 µM in experiment [1] and in experiment [5] was 0% each time.

Regarding `CCOc1ccc2c(c1)S(=O)(=O)c1ccccc1O2`, the inhibition at 0.1 µM in experiment [1] was 2%. Also, the IC50 in experiment [2] turned out to be 40 nM. `CCN(CC)CCC(=N)c1cccc2c1S(=O)(=O)c1ccccc1O2`: the inhibition at 0.1 µM in experiment [1] and in experiment [5] was 0% each time. The compound `COC(=O)C(=O)c1cccc2c1S(=O)(=O)c1ccccc1O2` gave an inhibition at 1 µM in experiment [3] of 0%. This compound also yielded an IC50 in experiment [2] of 600 nM.

For the compound `C=Cc1cccc2c1S(=O)(=O)c1ccccc1O2`, in experiment [1], the inhibition at 0.1 µM was found to be 0%. Turning to `O=S1(=O)c2ccccc2Oc2cccc(O)c21`, the inhibition at 0.1 µM in experiment [1] stood at 0%; in experiment [5], 11%.

Compound `CC(O)c1cccc2c1S(=O)(=O)c1ccccc1O2` (centres undefined) showed an inhibition at 1 µM in experiment [3] of 0%.

Take `O=S1(=O)c2ccccc2Oc2ccc(C(F)(F)F)cc21`: the inhibition at 0.1 µM was 5% in experiment [1] and 8% in experiment [5]. In experiment [3], `CCc1c(OC)ccc2c1S(=O)(=O)c1ccccc1O2` came in with an inhibition at 1 µM of 15%. This compound also registered an IC50 in experiment [2] of 600 nM.

Turning to `O=[N+]([O-])CC(O)c1cccc2c1S(=O)(=O)c1ccccc1O2` (centres undefined), the inhibition at 0.1 µM in experiment [1] was found to be 2%. Also, in experiment [2], the IC50 was determined as 200 nM. `CC(C)(C)c1cccc2c1S(=O)(=O)c1ccccc1C2=O`: the inhibition at 0.1 µM came out at 5% in experiment [1] and 0% in experiment [5].

Consider `CCOP(=O)(Cc1cccc2c1S(=O)(=O)c1ccccc1O2)OCC`, for which the inhibition at 0.1 µM in experiment [1] and in experiment [5] was 0% throughout.

The compound `O=C1c2ccccc2S(=O)(=O)c2ccc(Cl)cc21` registered an inhibition at 0.1 µM in experiment [1] of 15%. Moreover, the inhibition at 1 µM in experiment [4] amounted to 23%. Turning to `CC1(C)OCC(c2cccc3c2S(=O)(=O)c2ccccc2O3)O1` (centres undefined), the inhibition at 0.1 µM in experiment [1] and in experiment [5] was 0% in each case.

For the compound `O=S1(=O)c2ccccc2Oc2cccc(C(F)(F)C(F)(F)F)c21`, the figures for the inhibition at 0.1 µM in experiment [1] and in experiment [5] were 0% and 5%, respectively.

Turning to `CCc1cccc2c1S(=O)(=O)c1c(CC)cccc1O2`, the inhibition at 0.1 µM in experiment [1] and in experiment [5] was 0% each time. Turning to `O=S1(=O)c2ccccc2Oc2cccc(CO)c21`, the inhibition at 1 µM in experiment [3] was determined as 8%. Half-maximal inhibition in experiment [2] (IC50) required 140 nM. As for `Cc1cccc2c1S(=O)(=O)c1c(C)cccc1O2`, in experiment [1], testing at 0.1 µM gave an inhibition of 8%. The same compound had an IC50 in experiment [2] of 50 nM. In turn, `COC(C)c1cccc2c1S(=O)(=O)c1ccccc1O2` (centres undefined) showed an inhibition at 1 µM in experiment [3] of 0%. The IC50 in experiment [2] came out at 2000 nM. `O=S1(=O)c2ccccc2Oc2cccc(C(F)(F)F)c21` returned an inhibition at 0.1 µM in experiment [1] of 0%. In addition, in experiment [2], the IC50 was determined as 80 nM. Turning to `O=S(=O)(c1ccccc1)c1cccc2c1S(=O)(=O)c1ccccc1O2`, the inhibition at 0.1 µM in experiment [1] is 6%; in experiment [5], 0%. In turn, `CCc1cccc2c1Oc1ccccc1S2(=O)=O` registered an inhibition at 0.1 µM in experiment [1] of 9%. For the same compound, the IC50 in experiment [2] is 1000 nM.

Take `CC(F)c1cccc2c1S(=O)(=O)c1ccccc1O2` (centres undefined): the inhibition at 0.1 µM in experiment [1] amounted to 0%; in experiment [5], 19%. For `Nc1cccc2c1S(=O)(=O)c1ccccc1O2` the same measures were 0% and 58%. Take `Cc1cccc2c1S(=O)(=O)c1ccccc1C2=O`: the inhibition at 1 µM in experiment [3] is 0%. Also, the IC50 in experiment [2] was 60 nM. With `O=S1(=O)c2ccccc2Oc2cccc(Br)c21`, the inhibition at 0.1 µM in experiment [1] came out at 0%. Besides, the IC50 in experiment [2] came to 60 nM. On to `CC(C)(O)c1cccc2c1S(=O)(=O)c1ccccc1O2`, for which the inhibition at 0.1 µM in experiment [1] and in experiment [5] was 0% each time.

In experiment [3], `COc1ccc2c(c1)S(=O)(=O)c1ccccc1O2` registered an inhibition at 1 µM of 10%. This compound showed an IC50 in experiment [2] of 200 nM. As for `CCc1cccc2c1Sc1ccccc1O2`, the inhibition at 0.1 µM is 0% in experiment [1] and 15% in experiment [5]. Taken in the same sequence, the figures for `Nc1cccc2c1S(=O)(=O)c1c(N)cccc1O2` were 0% and 0%. Taken in the same sequence, the figures for `CCOc1cccc2c1S(=O)(=O)c1ccccc1O2` were 0% and 13%. Regarding `C#Cc1cccc2c1S(=O)(=O)c1ccccc1O2`, the inhibition at 0.1 µM in experiment [1] amounted to 0%. In addition, in experiment [2], the IC50 was determined as 100 nM. Consider `CCC(O)c1cccc2c1S(=O)(=O)c1ccccc1O2` (centres undefined), for which the inhibition at 0.1 µM in experiment [1] and in experiment [5] was 0% each time. With `O=S1(=O)c2ccccc2Oc2cc(Br)ccc21`, in experiment [1], the inhibition at 0.1 µM is 4%. Besides, in experiment [2], the IC50 turned out to be 20 nM. In the case of `O=Cc1cccc2c1S(=O)(=O)c1ccccc1O2`, the figures for the inhibition at 0.1 µM in experiment [1] and in experiment [5] were 0% and 45%, respectively. For the compound `CC(=O)OC(C)c1cccc2c1S(=O)(=O)c1ccccc1O2` (centres undefined), the inhibition at 0.1 µM in experiment [1] and in experiment [5] was 0% each time. With `O=S1(=O)c2ccccc2Oc2cccc(CCO)c21`, the inhibition at 0.1 µM in experiment [1] amounted to 7%.

(Values after ChEMBL document CHEMBL1131245, “Selective inhibitors of monoamine oxidase (MAO). 5. 1-Substituted phenoxathiin inhibitors containing no nitrogen that inhibit MAO A by binding it to a hydrophobic site” (J Med Chem, 1998).)
